Results collected from several papers.
Each line is one published result; the experiments were not run side by side.
Target: Rho-associated protein kinase 1 (ROCK1, Homo sapiens, UniProt Q13464)

Structure (SMILES)	assay	setting	remaining binding [%]
COc1cnc(Nc2cccc(S(N)(=O)=O)c2)nc1N1CCN(c2ccccc2)CC1	binding, competition with immobilised ligand	1 µM	78
COc1ncc2cc3ccccc3nc2c1C#N	cell-free assay, competition with immobilised ligand	5 µM	84
COc1ccnn2ncc(-c3ccnc(N(C)C)n3)c12	binding	1 µM	93
O=C(NCCCN1CCOCC1)c1ccc(Nc2nccc(-c3cc4ccccc4s3)n2)cc1	binding, competition with immobilised ligand	1 µM	54
FC(F)(F)Oc1cccc(-c2cnc3ccc(-c4ccncc4)nn23)c1	binding, competition with immobilised ligand	5 µM	42
C[C@@H](c1ccc(-n2cnc3c(N)ncnc32)cc1)N1CCc2nn(C)c(Cc3ccccc3)c2C1=O	binding, competition with immobilised ligand	0.1 µM	85
F[C@@H]1CCN(c2nccc(-c3cnn4ncccc34)n2)C1	binding	1 µM	100
CO[C@H]1CC[C@H](CNc2ccc(S(=O)(=O)NC(=O)c3ccc(N4CCN(CC5=C(c6ccc(Cl)cc6)CC(C)(C)CC5)CC4)cc3Oc3cnc4[nH]ccc4c3)cc2[N+](=O)[O-])CC1	cell-free assay, competition with immobilised ligand	1 µM	70
C[C@@H]1CCN(c2nccc(-c3cnn4ncccc34)n2)C1	binding	1 µM	86
CCCOc1ccc([C@H]2[C@H](C(=O)O)[C@@H](c3ccc4c(c3)OCO4)CN2CC(=O)Nc2c(CC)cccc2CC)cc1	cell-free assay, competition with immobilised ligand	1 µM	65
O=C(c1ccc(Nc2nccc(-c3cc4ccccc4s3)n2)cc1)N1CCC(N2CCCC2)CC1	binding, competition with immobilised ligand	1 µM	7.4
CCN1CCN(Cc2ccc(C(=O)Nc3ccc(C)c(Oc4ccc5c(c4)CC(=O)N5)c3)cc2C(F)(F)F)CC1	binding, competition with immobilised ligand	1 µM	69
O=C(NCC1CCOCC1)c1n[nH]cc1NC(=O)c1c(F)cccc1F	binding, competition with immobilised ligand	1 µM	83
CN(C)c1nccc(-c2cnn3ncccc23)n1	binding	1 µM	100
Cc1c(C(=O)O)cc(-c2ccc(C3CCNCC3)cc2)c2ccc(-c3ccc(C(F)(F)F)cc3)cc12	binding, competition with immobilised ligand	1 µM	100
O=C(c1ccc(Nc2ncc(Cl)c(-c3ccc(Cl)s3)n2)cc1)N1CCC(N2CCCC2)CC1	binding, competition with immobilised ligand	1 µM	4.9
CC(=O)c1c(NS(C)(=O)=O)c2cc(-c3ccc(Cl)cc3)c(-c3ccc(Cl)cc3Cl)nc2n(C)c1=O	cell-free assay, competition with immobilised ligand	1 µM	85
N[C@@H]1CCN(c2nccc(-c3cnn4ncccc34)n2)C1	binding	1 µM	94
C[C@H](c1ccc(F)cc1)N(Cc1cccc(C(=O)O)c1)C(=O)c1cnc2ccccc2c1	cell-free assay, competition with immobilised ligand	1 µM	100
CN(C)c1ncc(F)c(-c2cnn3ncccc23)n1	binding	1 µM	100
CS(=O)(=O)c1cc(C2(NC(=O)c3cncc4c3cnn4-c3ccc(F)cc3)CC2)ccn1	cell-free assay, competition with immobilised ligand	1 µM	79
CN(C)c1nccc(-c2cnc3ncccn23)n1	binding	1 µM	74
